# Sampled rows, rich in hits. Any-hit rate of the full collection: about 3.5%.
# MrgX1 allo act – human MrgX1 positive allosteric modulation, primary screen | Q96LB2 | MrgX1-HEK293, Fluo-4 calcium flux, FDSS; hits give high values | B-score at 10 µM | actives 0.63% (n = 310,000);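 active means plate-corrected calcium response at least 3 library SD above typical, normal starting fluorescence, not activating the receptor alone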;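 further: compound read alongside a low EC10 to EC30 dose of BAM8-22 agonist; peak minus trough fluorescence over baseline measured at the second addition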
# Target sequence (Q96LB2 whole entry, looked up): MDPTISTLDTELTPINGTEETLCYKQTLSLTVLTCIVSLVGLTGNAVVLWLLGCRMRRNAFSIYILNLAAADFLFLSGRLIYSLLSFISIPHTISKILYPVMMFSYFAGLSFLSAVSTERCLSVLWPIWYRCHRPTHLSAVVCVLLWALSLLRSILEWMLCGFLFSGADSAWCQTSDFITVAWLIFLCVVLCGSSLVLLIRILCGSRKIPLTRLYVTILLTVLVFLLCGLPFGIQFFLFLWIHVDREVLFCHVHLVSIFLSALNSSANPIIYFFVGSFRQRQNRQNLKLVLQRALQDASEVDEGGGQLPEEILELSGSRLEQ
# MrgX1 agonist – agonists of human MrgX1 receptor | MrgX1-HEK293 cells, Fluo-4 calcium fluorescence, agonist mode; hits give high values | Q96LB2 | B-score at 10 µM | AID 588627 | actives 0.44% (n = 310,000);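 active means calcium response B-score plate-corrected fluorescence ratio at least 3 library SD, with starting fluorescence B-score inside 5 SD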
#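 Material: MrgX1-expressing HEK293 cells; input: 15,000 cells per well; doses: test compound given as first of three sequential additions; schedule: overnight plating before 1 h dye loading; technique: Fluo-4 NW calcium-flux fluorescence, kinetic read; evaluation: baseline-normalised fluorescence change ratio, B-scored; control set: plate-wise positive and negative controls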
# RGS4 pot – RGS4 potentiation or activation | AID 463111 | actives 0.92% (n = 310,000) | B-score at 10 µM | HEK293 M3R/inducible RGS4, carbachol calcium flux Fluo4; hits give low values;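 active means B-score of the integrated calcium signal more than 4 SD below the library mean, with starting fluorescence not abnormally high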;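 further: negative B-score means reduced calcium response which marks RGS4 activation or potentiation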
#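 test system = HEK293 cells with stable M3R and inducible RGS4 | schedule = recording 10 s baseline at 1 Hz, 100 s post-agonist | technique = Fluo4-AM (2 µM) calcium-flux fluorescence, kinetic read | measure = Agonist-evoked peak-minus-minimum fluorescence over baseline, integrated ratio, B score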
# MrgX1 antagonist – antagonists of human MrgX1 receptor; MRGX1-HEK293 calcium flux, Fluo-4, BAM8-22 antagonism; hits give low values; B-score at 10 µM; actives 1.3% (n = 310,000); AID 588676;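 active means calcium-response B-score plate-corrected more than 3 library SD below zero, starting fluorescence within 5 deviations, no agonist response on first addition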;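 further: peak minus trough fluorescence over baseline after final BAM8-22 challenge near maximal dose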
# RGS4 block – inhibitors of human RGS4. P49798. HEK293 M3R/RGS4 inducible, Fluo-4 calcium flux; hits give high values; triggered by carbachol at its EC20. B-score at 10 µM. actives 0.45% (n = 310,000). AID 463165;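 active means B-score, a plate-corrected calcium signal, over three deviations above library mean, with baseline fluorescence within five deviations of library mean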;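 further: RGS4 expression induced by doxycycline in cells with stable M3 receptor; B-score is computed from the integrated fluorescence ratio over baseline after carbachol; higher B-score means a larger calcium signal and so more RGS4 inhibition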
# Target sequence (P49798 whole entry, looked up): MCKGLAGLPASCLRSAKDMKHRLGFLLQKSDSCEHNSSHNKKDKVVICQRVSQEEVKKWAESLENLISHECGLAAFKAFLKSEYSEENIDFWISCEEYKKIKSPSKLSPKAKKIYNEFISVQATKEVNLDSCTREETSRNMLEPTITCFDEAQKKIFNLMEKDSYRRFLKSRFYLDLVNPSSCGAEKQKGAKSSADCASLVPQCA
# MrgX1 PAM conf – confirmation of human MrgX1 receptor positive allosteric modulators; actives 13% (n = 1,200); MrgX1-HEK293, Fluo-4 calcium fluorescence, FDSS; activation (ratio percentage), % at 10 µM; shares compounds with MrgX1 allo act;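 active means ratio at least 3 SD above the weak peptide control, stable starting fluorescence, no direct agonism earlier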;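 further: compound followed by low BAM8-22 agonist challenge near EC20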
# HEK293 Ca flux – counter-screen for MrgX1 antagonists: effect in parental HEK293 cells. shares compounds with MrgX1 antagonist. Fluo-4 calcium fluorescence, FDSS. fluorescence ratio F(max-min)/F0 at 10 µM. actives 2% (n = 4,000). AID 624111;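 active means duplicate-averaged calcium fluorescence ratio at least three times the standard deviation of buffer wells, a nonspecific response in parental cells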
# HEK293 Ca counter – MrgX1 allosteric activator counter-screen hit in parental HEK293 cells; shares compounds with MrgX1 antagonist; actives 0.4% (n = 4,000); fluorescence ratio F(max-min)/F0 at 10 µM; parental HEK293 calcium flux, Fluo-4 fluorescence ratio; hits give high values;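 active means calcium fluorescence ratio, averaged over duplicates, at least 3 SD of the buffer-well ratio, meaning a nonspecific response in receptor-free cells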;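 further: untransfected parental HEK293 lacking MrgX1 used as counterscreen for MrgX1 allosteric activators; fluorescence change taken during the second addition on a kinetic imager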
# HEK293 Ca cntr2 – MrgX1 activator counter-screen hit in parental HEK293 cells | Fluo-4 calcium fluorescence (FDSS); hits give high values | shares compounds with MrgX1 antagonist | actives 8.7% (n = 4,000) | AID 624115 | fluorescence ratio F(max-min)/F0 at 10 µM;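 active means calcium fluorescence ratio at least three times the spread of buffer wells, meaning a non-specific response in parental cells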
# Numbers stand for hits; . = inactive; / = not tested or not shown.
SMILES,MrgX1 allo act,MrgX1 agonist,RGS4 pot,MrgX1 antagonist,RGS4 block,MrgX1 PAM conf,HEK293 Ca flux,HEK293 Ca counter,HEK293 Ca cntr2
CCN(c1ccc(OC)cc1)S(=O)(=O)c1cc(-c2cc(C)no2)ccc1C(C)C,.,.,.,.,.,/,/,/,/
Nc1nc(Nc2cccc(F)c2)nc(NCCO)c1[N+](=O)[O-],.,.,.,.,.,/,/,/,/
NS(=O)(=O)c1ccc(NC(=O)CSc2ncccn2)cc1,16,.,.,.,.,.,.,.,.
COc1ccc(CCN2CC(C(=O)N(C)CCc3cn[nH]c3)CCC2=O)cc1 (centres undefined),/,/,.,/,.,/,/,/,/
CCCn1c(=O)c(C(=O)NCCc2ccccc2)c(O)c2ccccc21,.,.,.,.,.,/,/,/,/
Cc1cc(C(=O)NNS(=O)(=O)c2ccc(F)cc2)nn1C(C)(C)C,.,.,.,.,.,/,/,/,/
O=C(Nc1ccc(F)cc1)C(=O)C1C(=O)Nc2ccccc21 (centres undefined),6.6,.,.,.,.,.,.,.,.
O=C(Nc1nnc(-c2ccco2)o1)c1cccc(Cl)c1,7.5,.,.,.,.,.,.,.,.
CSc1nc(N(C)C)nc(N(C)C#N)n1,.,.,.,.,.,/,/,/,/
COC(=O)c1sc2nc(N3CCCCC3)c3c(c2c1N)CCCC3,6.87,.,.,.,.,.,.,.,.
CC12CCC(C)(c3nc4ccccc4nc31)C2(C)C,6.9,.,.,.,.,.,.,.,.
COCCNc1nc(SC)nc2sc3c(c12)CCN(C)C3,.,.,.,.,.,/,/,/,/
CC(C)(C)c1ccc(C(=O)NN2C(=O)CSC2=S)cc1,.,.,.,.,.,/,/,/,/
CCN(c1ccccc1)P(=O)(Nc1ccccc1)Nc1ccccc1,.,.,.,.,.,/,/,/,/
CCN(CC(=O)Nc1c(F)cccc1F)C(=O)C1CCN(S(=O)(=O)c2ccc(C)cc2C)CC1,.,.,.,.,.,/,/,/,/
COC(=O)c1ccccc1NC(=O)CN(CCc1ccccc1)S(C)(=O)=O,9.52,.,.,.,.,.,.,.,.
Cc1c(-c2ccc(F)cc2)nc(N)c(C#N)c1-c1ccco1,.,.,.,.,.,/,/,/,/
CC(C)(C)c1ccc(OCCCN2CCCC2)cc1,.,.,.,.,.,/,/,/,/
Cc1ccn2c(NC3CCCC3)c(-c3ccccn3)nc2c1,12,.,.,.,.,.,.,.,.
COCCCn1c(SCC(=O)N2CC(=O)Nc3ccccc32)nnc1-c1ccoc1C,.,.,.,.,.,/,/,/,/
COc1ccc(-n2nc(C(=O)NCC(=O)Nc3cccc(Cl)c3)c3ccccc3c2=O)cc1OC,.,.,.,.,.,/,/,/,/
O=S(=O)(CC(O)COc1ccc(Br)cc1)c1ccccc1 (centres undefined),9,.,.,.,.,.,.,.,.
O=C(NCCN1CCOCC1)c1ccc(/C=C2\Sc3ccccc3N(Cc3ccccc3F)C2=O)cc1,.,.,.,.,.,/,/,/,/
CC(=O)N1CCSc2ccc(S(=O)(=O)NCCc3ccc(C)cc3)cc21,6.9,.,.,.,.,.,.,.,.
CC(=O)OC(C)[C@H]1CC[C@H]2[C@@H]3CC[C@H]4C[C@@H](OC(C)=O)CC[C@]4(C)C3=CC[C@]12C (some centres undefined),.,.,.,.,.,/,/,/,/
SMILES,MrgX1 allo act,MrgX1 agonist,RGS4 pot,MrgX1 antagonist,RGS4 block,MrgX1 PAM conf,HEK293 Ca flux,HEK293 Ca counter,HEK293 Ca cntr2
C=CCOc1c(Br)cc(/C=N/NC(N)=O)cc1OC,.,.,.,.,.,/,/,/,/
O=C(CN(C(=O)CNC(=O)c1cccs1)c1ccccc1)NC1CCCCC1,37,.,.,.,.,.,.,.,.
Cc1cc(Cl)ccc1OC(C)C(=O)NNC(=O)C1CCCCC1C(=O)O (centres undefined),.,.,.,.,.,/,/,/,/
Cc1ccc(NC(=O)C(=O)NCCOc2ccc(Cl)cc2)c(C)c1,9.61,.,.,.,.,.,.,.,.
COc1cc(/C=N/NC(=O)C23CC4CC(CC(C4)C2)C3)cc(Br)c1O,.,.,.,.,.,/,/,/,/
CCN1CCN(c2nc(Nc3ccc(NC(C)=O)cc3)nc(Nc3ccc(NC(C)=O)cc3)n2)CC1,29,.,.,.,.,.,.,.,.
O=C(Nc1ccccc1)N(Cc1ccc(Cl)cc1)CC(O)C(F)(F)F (centres undefined),6.5,.,.,.,.,.,.,.,.
CCc1cccc(OCC(O)Cn2c(N3CCCCC3)nc3c2c(=O)[nH]c(=O)n3C)c1 (centres undefined),.,.,.,.,.,/,/,/,/
N#CCC(=O)Nc1ccc(C(=O)OCC(=O)N=c2sccn2Cc2ccccc2Cl)cc1,.,.,.,.,.,/,/,/,/
COc1cccc(-n2c(C)cc(/C=C3/C(=N)N4C(=NC3=O)SN=C4S(C)(=O)=O)c2C)c1,32,.,.,.,.,2.0%,.,.,.
Cc1ccc(-c2csc3ncnc(NCCC(=O)O)c23)cc1C,6.73,.,.,.,.,.,.,.,.
CN(C)S(=O)(=O)c1ccc(C(=O)OCC(=O)NCc2ccccc2)cc1,8.38,.,.,.,.,.,.,.,.
COc1cccc(SCc2noc(C(=O)NC(C)C)c2C(=O)NC(C)C)c1,.,.,.,.,.,/,/,/,/
Cc1cc(C)cc(NC(=O)C2CCN(S(=O)(=O)c3ccc4c(c3)NC(=O)C(C)S4)CC2)c1 (centres undefined),.,.,.,.,.,/,/,/,/
CCC(C)c1ccccc1NC(=S)NC(=O)c1ccco1 (centres undefined),7.43,.,.,.,.,.,.,.,.
c1ccc(Cc2c[nH]c3ccccc23)cc1,6.64,.,.,.,.,.,.,.,.
C/C(=N\OCc1nc2ccccc2c(=O)n1/N=C/c1cc(C)cc([N+](=O)[O-])c1O)c1ccccc1,.,.,.,.,.,/,/,/,/
c1ccc(-c2csc(-c3cccnc3)n2)cc1,14,.,.,.,.,.,.,.,.
CCC12CSc3nc(Cl)ccc3N1C(=O)C(=O)N2C (centres undefined),/,/,.,/,.,/,/,/,/
CC(=O)NCCn1c(SCC(=O)NCCC2=CCCCC2)nc2ccccc2c1=O,.,.,.,.,.,/,/,/,/
COc1ccc(-c2oc3ccccc3c2C(=O)Oc2ccccc2)cc1,8.68,.,.,.,.,.,.,.,68.3
CCOC(=O)c1sc(NS(=O)(=O)c2ccc(F)cc2)nc1C,11.6,.,.,.,.,.,.,.,.
CCN(Cc1ccccc1)S(=O)(=O)c1c(C)[nH]c(C)c1C(=O)N1CCCCC1,.,.,.,.,.,/,/,/,/

# High-throughput results from PubChem.
